Source: ChEMBL document CHEMBL1148787, “Novel substituted (pyridin-3-yl)phenyloxazolidinones: antibacterial agents with reduced activity against monoamine oxidase A and increased solubility” (J Med Chem, 2007)
Converted amounts (≈) assume the structure as drawn.

Tests used:
Streptococcus pneumoniae [1] = experiment: Antibacterial activity against linezolid-resistant Streptococcus pneumoniae; type: functional
In short: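 Broth microdilution per CLSI guidelines. Compounds were dissolved in 100% DMSO and diluted to 2% DMSO (v/v), 64 to 0.06 µg/mL, in 2.2% (w/v) Mueller Hinton broth with 0.65% (v/v) lysed horse blood. Plates were incubated at 35 °C in 5% CO2 and read at 620 nm.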

Staphylococcus aureus = experiment: Antibacterial activity against methicillin-susceptible Staphylococcus aureus AP601055; type: functional
In short: (§1)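 CLSI broth microdilution, 64 to 0.06 µg/mL, 2% DMSO final. Media: S. aureus, Mueller Hinton broth; H. influenzae, MHB plus 0.5% yeast extract, 15 µg/mL hematin, 1.5 µg/mL NAD; S. pneumoniae, MHB plus 0.65% lysed horse blood. 35 °C, aerobic (S. aureus) or 5% CO2.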

[2] = Oral bioavailability in Wistar rat at 10 mg/kg, po; type: ADME, organism-based; conditions: in vivo
In short: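 Wistar Han rats, groups of three; 10 mg/kg given by oral gavage, compared against iv dosing. Serial whole-blood sampling, plasma drug by LC-MS/MS, noncompartmental pharmacokinetic analysis.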

Homo sapiens = species: Homo sapiens; experiment: Protein binding in human plasma; conditions: read-out: PPB (converted)
[3] = Half life in Wistar rat at 2 mg/kg, iv; type: ADME, organism-based; parameters: dose 2 mg/kg, route intravenous; conditions: in vivo
In short: (§2)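 Groups of three Wistar Han rats; bolus injection via cannulated jugular vein at 2 or 10 mg/kg. Serial 200 µL whole-blood samples at time intervals; plasma levels by LC-MS/MS; parameters by noncompartmental analysis.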

[4] = Volume of distribution in Wistar rat at 2 mg/kg, iv; type: ADME, organism-based; parameters: dose 2 mg/kg, route intravenous; conditions: in vivo, read-out: Vdss; in short: as §2
[5] = target: T1, Amine oxidase [flavin-containing] A (Homo sapiens, UniProt P21397); experiment: Inhibition of human liver MAOA expressed in yeast
T1 sequence (P21397 whole entry): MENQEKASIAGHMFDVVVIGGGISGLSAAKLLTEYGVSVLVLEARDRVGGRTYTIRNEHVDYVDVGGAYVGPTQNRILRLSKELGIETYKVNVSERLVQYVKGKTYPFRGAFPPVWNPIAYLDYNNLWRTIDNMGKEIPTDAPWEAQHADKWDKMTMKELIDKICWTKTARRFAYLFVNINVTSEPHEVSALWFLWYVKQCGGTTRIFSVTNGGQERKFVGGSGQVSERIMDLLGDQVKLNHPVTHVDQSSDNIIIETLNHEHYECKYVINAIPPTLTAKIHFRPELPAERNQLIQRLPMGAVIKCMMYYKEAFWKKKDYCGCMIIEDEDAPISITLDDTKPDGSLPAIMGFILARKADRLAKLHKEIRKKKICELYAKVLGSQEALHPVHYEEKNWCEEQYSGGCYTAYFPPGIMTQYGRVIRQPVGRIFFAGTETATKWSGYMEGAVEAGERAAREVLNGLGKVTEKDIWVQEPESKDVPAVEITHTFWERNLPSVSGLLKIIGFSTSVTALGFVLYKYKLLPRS

[6] = Clearance in Wistar rat at 2 mg/kg, iv; type: ADME, organism-based; parameters: dose 2 mg/kg, route intravenous; conditions: in vivo; in short: as §2
Rattus norvegicus = experiment: AUC in Wistar rat at 2 mg/kg, iv; type: ADME, organism-based, Plasma; parameters: dose 2 mg/kg, route intravenous; conditions: in vivo; in short: as §2
Haemophilus influenzae = experiment: Antibacterial activity against Haemophilus influenzae ATCC 51907; type: functional; in short: as §1
Streptococcus pneumoniae [7] = experiment: Antibacterial activity against penicillin-susceptible Streptococcus pneumoniae AP671401; type: functional; in short: as §1
[8] = Solubility by nephelometric analysis; type: physicochemical
In short: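 Nephelometry after diluting compounds into the MAO-A assay mixture (100 mM potassium phosphate, pH 7.4).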

Cytochrome P450 2C9 = Cytochrome P450 2C9 (Homo sapiens, UniProt P11712); experiment: Inhibition of human recombinant CYP2C9; type: ADME
In short: (§3)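 Recombinant human P450s, compound at 0.2-20 µM; fluorogenic substrates: 3-cyano-7-ethoxycoumarin (1A2), 7-methoxy-4-trifluoromethylcoumarin (2C9, 2C19), 7-methoxy-4-(aminomethyl)coumarin (2D6). Fluorescence detection; IC50 determined.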

Cytochrome P450 3A4 = Cytochrome P450 3A4 (Homo sapiens, UniProt P08684); experiment: Inhibition of human recombinant CYP3A4; type: ADME
Cytochrome P450 2C19 = Cytochrome P450 2C19 (Homo sapiens, UniProt P33261); experiment: Inhibition of human recombinant CYP2C19; type: ADME; in short: as §3
Cytochrome P450 1A2 = target: T2, Cytochrome P450 1A2 (Homo sapiens, UniProt P05177); experiment: Inhibition of human recombinant CYP1A2; type: ADME; in short: as §3
T2 sequence (P05177 whole entry): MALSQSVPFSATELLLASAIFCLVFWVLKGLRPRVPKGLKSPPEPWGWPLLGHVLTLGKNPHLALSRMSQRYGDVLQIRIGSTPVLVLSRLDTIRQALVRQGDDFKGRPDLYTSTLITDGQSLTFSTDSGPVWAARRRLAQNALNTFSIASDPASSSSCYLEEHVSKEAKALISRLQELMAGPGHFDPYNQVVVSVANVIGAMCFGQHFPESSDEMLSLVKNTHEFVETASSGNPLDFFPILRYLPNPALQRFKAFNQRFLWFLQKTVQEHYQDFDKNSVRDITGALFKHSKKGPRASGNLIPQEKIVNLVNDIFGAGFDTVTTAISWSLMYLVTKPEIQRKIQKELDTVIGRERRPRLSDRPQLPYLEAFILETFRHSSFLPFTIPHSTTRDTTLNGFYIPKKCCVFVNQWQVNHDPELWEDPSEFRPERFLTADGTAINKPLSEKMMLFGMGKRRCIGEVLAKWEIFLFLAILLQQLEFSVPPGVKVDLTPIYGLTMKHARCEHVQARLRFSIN

Mus musculus [9] = experiment: AUC in Streptococcus pneumoniae 548 infected mouse lung infection model at 80 mg/kg/day, po; type: ADME, organism-based; parameters: route oral; conditions: in vivo
In short: (§4)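 CD-1 mice; oral gavage at 40 or 80 mg/kg. Groups of three sacrificed at timed intervals, whole blood taken by cardiac puncture; plasma treated with methanol containing internal standard and quantified by LC-MS/MS against standard curve.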

Streptococcus pneumoniae [10] = experiment: Antibacterial activity against Streptococcus pneumoniae 548 infected mouse lung infection model assessed as reduction in bacterial count at 40 mg/kg/day, po relative to control; type: functional
In short: (§5)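 Groups of 10 CD-1 mice infected intratracheally, 1 × 10^5 cfu/lung. Oral gavage of compound or vehicle started 18 h post-infection. Lungs removed 24 h after treatment start, homogenized, serially diluted onto Tryptic Soy agar with 5% sheep blood; log CFU reduction versus vehicle group.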

Streptococcus pneumoniae [11] = experiment: Antibacterial activity against Streptococcus pneumoniae 548 infected mouse lung infection model assessed as reduction in bacterial count at 80 mg/kg/day, po relative to control; type: functional; in short: as §5
Cytochrome P450 2D6 = Cytochrome P450 2D6 (Homo sapiens, UniProt P10635); experiment: Inhibition of human recombinant CYP2D6; type: ADME; in short: as §3
Mus musculus [12] = experiment: AUC in Streptococcus pneumoniae 548 infected mouse lung infection model at 40 mg/kg/day, po; type: ADME, organism-based; parameters: route oral; conditions: in vivo; in short: as §4
[13] = Clearance in Wistar rat at 10 mg/kg, iv; type: ADME, organism-based; parameters: dose 10 mg/kg, route intravenous; conditions: in vivo; in short: as §2
[14] = Volume of distribution in Wistar rat at 10 mg/kg, iv; type: ADME, organism-based; parameters: dose 10 mg/kg, route intravenous; conditions: in vivo, read-out: Vdss; in short: as §2
[15] = Half life in Wistar rat at 10 mg/kg, iv; type: ADME, organism-based; parameters: dose 10 mg/kg, route intravenous; conditions: in vivo; in short: as §2
[16] = AUC in Wistar rat at 10 mg/kg, iv; type: ADME, organism-based; parameters: dose 10 mg/kg, route intravenous; conditions: plasma; in short: as §2

Cytochrome P450 3A4, sequence (P08684 whole entry): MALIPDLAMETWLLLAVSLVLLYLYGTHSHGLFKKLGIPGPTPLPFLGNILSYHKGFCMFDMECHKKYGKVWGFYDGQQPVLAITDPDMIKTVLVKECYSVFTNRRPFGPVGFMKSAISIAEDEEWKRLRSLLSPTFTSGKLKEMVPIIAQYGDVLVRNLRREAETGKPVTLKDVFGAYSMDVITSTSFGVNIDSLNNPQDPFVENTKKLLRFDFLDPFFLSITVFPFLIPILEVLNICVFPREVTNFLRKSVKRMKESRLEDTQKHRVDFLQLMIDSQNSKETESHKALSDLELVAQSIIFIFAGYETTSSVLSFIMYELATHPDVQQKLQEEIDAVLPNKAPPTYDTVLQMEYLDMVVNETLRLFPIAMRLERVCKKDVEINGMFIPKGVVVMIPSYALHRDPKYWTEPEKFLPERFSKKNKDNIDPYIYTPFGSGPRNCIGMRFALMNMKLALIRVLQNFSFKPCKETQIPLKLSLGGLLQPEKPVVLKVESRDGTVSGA
Cytochrome P450 2D6, sequence (P10635 whole entry): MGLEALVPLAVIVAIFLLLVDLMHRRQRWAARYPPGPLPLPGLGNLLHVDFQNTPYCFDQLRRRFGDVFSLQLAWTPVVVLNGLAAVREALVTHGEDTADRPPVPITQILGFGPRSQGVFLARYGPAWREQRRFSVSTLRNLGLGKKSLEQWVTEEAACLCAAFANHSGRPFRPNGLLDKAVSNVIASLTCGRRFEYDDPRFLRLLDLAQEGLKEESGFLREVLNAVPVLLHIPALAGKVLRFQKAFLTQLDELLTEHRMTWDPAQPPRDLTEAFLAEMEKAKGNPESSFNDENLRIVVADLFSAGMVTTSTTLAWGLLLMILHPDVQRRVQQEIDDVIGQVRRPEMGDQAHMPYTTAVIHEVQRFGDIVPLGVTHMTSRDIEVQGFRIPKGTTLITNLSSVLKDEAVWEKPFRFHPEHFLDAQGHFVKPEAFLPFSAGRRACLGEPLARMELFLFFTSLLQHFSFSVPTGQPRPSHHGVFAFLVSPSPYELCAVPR
Cytochrome P450 2C19, sequence (P33261 whole entry): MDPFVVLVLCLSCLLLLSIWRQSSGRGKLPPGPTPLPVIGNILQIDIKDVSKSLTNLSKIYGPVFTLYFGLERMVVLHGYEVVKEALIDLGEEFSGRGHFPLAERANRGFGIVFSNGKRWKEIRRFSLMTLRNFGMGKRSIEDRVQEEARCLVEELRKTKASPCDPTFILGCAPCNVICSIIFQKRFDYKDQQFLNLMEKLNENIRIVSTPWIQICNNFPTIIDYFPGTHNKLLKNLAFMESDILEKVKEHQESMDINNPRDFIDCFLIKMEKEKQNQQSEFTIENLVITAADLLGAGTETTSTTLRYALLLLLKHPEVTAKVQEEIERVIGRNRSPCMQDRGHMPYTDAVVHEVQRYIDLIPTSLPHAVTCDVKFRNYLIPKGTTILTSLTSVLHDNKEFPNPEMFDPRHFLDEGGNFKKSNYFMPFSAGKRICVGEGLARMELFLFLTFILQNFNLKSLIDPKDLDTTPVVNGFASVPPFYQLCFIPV
Cytochrome P450 2C9, sequence (P11712 whole entry): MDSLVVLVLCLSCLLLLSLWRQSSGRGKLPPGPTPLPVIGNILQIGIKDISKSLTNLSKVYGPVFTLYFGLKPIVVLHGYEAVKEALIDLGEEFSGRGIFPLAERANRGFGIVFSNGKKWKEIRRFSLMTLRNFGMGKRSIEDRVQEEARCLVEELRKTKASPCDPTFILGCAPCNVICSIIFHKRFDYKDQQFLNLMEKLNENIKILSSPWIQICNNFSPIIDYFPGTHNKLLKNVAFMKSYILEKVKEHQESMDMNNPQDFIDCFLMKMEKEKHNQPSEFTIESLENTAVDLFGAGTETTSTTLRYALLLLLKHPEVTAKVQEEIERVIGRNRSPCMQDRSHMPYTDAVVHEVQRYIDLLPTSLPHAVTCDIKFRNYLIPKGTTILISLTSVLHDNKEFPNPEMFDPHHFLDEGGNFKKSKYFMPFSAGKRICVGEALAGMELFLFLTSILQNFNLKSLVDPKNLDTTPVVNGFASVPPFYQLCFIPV

## Cc1cn(CC(=O)c2ccc(-c3ccc(N4C[C@H](Cn5ccnn5)OC4=O)cc3F)cn2)c(C)n1
Streptococcus pneumoniae [1]
  MIC: 0.25 µg/mL (≈ 0.526 µM)
Staphylococcus aureus
  MIC: 0.25 µg/mL (≈ 0.526 µM)
[2]
  bioavailability: 14%
Homo sapiens
  fraction unbound: 0.12
[3]
  half-life: 60 min
[4]
  Vd: 0.9 L/kg
[5]
  Ki: > 11 µM
[6]
  clearance: 13 mL/min/kg
Rattus norvegicus
  AUC: 2.6 ug/hr.ml
Haemophilus influenzae
  MIC: 2 µg/mL (≈ 4.21 µM)
Streptococcus pneumoniae [7]
  MIC: < 0.06 µg/mL
[8]
  solubility kinetic: 25 µM (≈ 11.9 µg/mL)

## CCc1nccn1CC(=O)c1ccc(-c2ccc(N3C[C@H](Cn4ccnn4)OC3=O)cc2F)cn1
Streptococcus pneumoniae [1]
  MIC: 0.5 µg/mL (≈ 1.05 µM)
Staphylococcus aureus
  MIC: 0.5 µg/mL (≈ 1.05 µM)
[3]
  half-life: 36 min
[4]
  Vd: 0.9 L/kg
[5]
  Ki: > 44 µM
[6]
  clearance: 23 mL/min/kg
Rattus norvegicus
  AUC: 1.6 ug/hr.ml
Haemophilus influenzae
  MIC: 4 µg/mL (≈ 8.41 µM)
Streptococcus pneumoniae [7]
  MIC: < 0.06 µg/mL
[8]
  solubility kinetic: 100 µM (≈ 47.5 µg/mL)

## Cc1cnc(C)n1CC(=O)c1ccc(-c2ccc(N3C[C@H](Cn4ccnn4)OC3=O)cc2F)cn1
Streptococcus pneumoniae [1]
  MIC: 0.5 µg/mL (≈ 1.05 µM)
Staphylococcus aureus
  MIC: 0.25 µg/mL (≈ 0.526 µM)
Cytochrome P450 2C9
  IC50: > 20 µM
[2]
  bioavailability: 73%
Homo sapiens
  fraction unbound: 0.1
[3]
  half-life: 108 min
[4]
  Vd: 1.4 L/kg
Cytochrome P450 3A4
  IC50: 10.7 µM
Cytochrome P450 2C19
  IC50: > 20 µM
[5]
  Ki: 19 µM
Cytochrome P450 1A2
  IC50: > 20 µM
Mus musculus [9]
  AUC: 31000 ng·h/mL
Streptococcus pneumoniae [10]
  Log10 cfu: 1.94
[6]
  clearance: 10 mL/min/kg
Rattus norvegicus
  AUC: 3.3 ug/hr.ml
Haemophilus influenzae
  MIC: 4 µg/mL (≈ 8.41 µM)
Streptococcus pneumoniae [7]
  MIC: < 0.06 µg/mL
Streptococcus pneumoniae [11]
  Log10 cfu: 2.57
Cytochrome P450 2D6
  IC50: > 20 µM
[8]
  solubility kinetic: 50 µM (≈ 23.8 µg/mL)
Mus musculus [12]
  AUC: 17400 ng·h/mL

## Cc1nccn1CC(=O)c1ccc(-c2ccc(N3C[C@H](Cn4ccnn4)OC3=O)cc2F)cn1
Streptococcus pneumoniae [1]
  MIC: 0.5 µg/mL (≈ 1.08 µM)
[13]
  clearance: 62 mL/min/kg
Staphylococcus aureus
  MIC: 0.5 µg/mL (≈ 1.08 µM)
Cytochrome P450 2C9
  IC50: > 20 µM
[2]
  bioavailability: 100%
Homo sapiens
  fraction unbound: 0.25
Cytochrome P450 3A4
  IC50: > 20 µM
Cytochrome P450 2C19
  IC50: > 20 µM
[5]
  Ki: > 89 µM
Cytochrome P450 1A2
  IC50: > 20 µM
[14]
  Vd: 0.3 L/kg
[15]
  half-life: 24 min
[16]
  AUC: 1200 ng·h/mL
Haemophilus influenzae
  MIC: 2 µg/mL (≈ 4.33 µM)
Streptococcus pneumoniae [7]
  MIC: 0.13 µg/mL (≈ 0.282 µM)
Cytochrome P450 2D6
  IC50: > 20 µM
[8]
  solubility kinetic: 200 µM (≈ 92.3 µg/mL)

## CC(=O)NC[C@H]1CN(c2ccc(N3CCOCC3)c(F)c2)C(=O)O1 [LINEZOLID]
Mus musculus [9]
  AUC: 105000 ng·h/mL
Streptococcus pneumoniae [11]
  Log10 cfu: 3.89
Mus musculus [12]
  AUC: 45700 ng·h/mL
